Source: ChEMBL document CHEMBL1137710, “Synthesis and in vitro antitumor activity of new quinoxaline derivatives” (2009)

Experiments:
Format in all cases: functional
MCF7 = assay: Anticancer activity against human MCF7 cells assessed as cell growth at 100 uM after 48 hrs by sulforhodamine B assay; details: MCF7, 48 h, read-out: Activity
SF-268 = assay: Anticancer activity against human SF268 cells assessed as cell growth at 100 uM after 48 hrs by sulforhodamine B assay; details: SF-268, 48 h, read-out: Activity
[1] = Growth inhibition of human […] cells after 48 hrs by sulforhodamine B assay
Summary of the method: (§1)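 NCI 60-human-tumor-cell-line panel, with compounds tested over a 5-log dose range. Values are taken from dose-response curves as log10 molar concentrations: GI50 is 50% net growth inhibition, TGI is total growth inhibition, and LC50 is 50% net cell death.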

SR = assay: Growth inhibition of human SR cells after 48 hrs by sulforhodamine B assay
Summary of the method: (§2)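 Run in the NCI 60-human-tumour-cell-line panel, tested over a 5-log dose range. Dose–response curves gave three values per cell line, each as a log10 molar concentration: GI50 (50% inhibition of net cell growth), TGI (total inhibition of net growth) and LC50 (50% net cell death). The mean graph midpoint is the arithmetic mean over all lines, with insensitive lines entered at the highest concentration tested.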

A549 = assay: Growth inhibition of human A549 cells after 48 hrs by sulforhodamine B assay; details: A549, 48 h; summary of the method: as §1
NCI-H23 = assay: Growth inhibition of human NCI-H23 cells after 48 hrs by sulforhodamine B assay; details: NCI-H23, 48 h; summary of the method: as §1
NCI-H460 = assay: Growth inhibition of human NCI-H460 cells after 48 hrs by sulforhodamine B assay; details: NCI-H460, 48 h; summary of the method: as §1
COLO 205 = assay: Growth inhibition of human COLO205 cells after 48 hrs by sulforhodamine B assay; details: COLO 205, 48 h; summary of the method: as §1
HCT-116 = assay: Growth inhibition of human HCT116 cells after 48 hrs by sulforhodamine B assay; details: HCT-116, 48 h; summary of the method: as §1
KM12 = assay: Growth inhibition of human KM12 cells after 48 hrs by sulforhodamine B assay; details: KM12, 48 h; summary of the method: as §1
SW-620 = assay: Growth inhibition of human SW620 cells after 48 hrs by sulforhodamine B assay; details: SW-620, 48 h; summary of the method: as §2
SF-295 = assay: Growth inhibition of human SF295 cells after 48 hrs by sulforhodamine B assay; details: SF-295, 48 h; summary of the method: as §1
SNB-19 = assay: Growth inhibition of human SNB19 cells after 48 hrs by sulforhodamine B assay; details: SNB-19, 48 h; summary of the method: as §2
U-251 = assay: Growth inhibition of human U251 cells after 48 hrs by sulforhodamine B assay; details: U-251, 48 h; summary of the method: as §2
LOX IMVI = assay: Growth inhibition of human LOXIMVI cells after 48 hrs by sulforhodamine B assay; summary of the method: as §1
M14 = assay: Growth inhibition of human M14 cells after 48 hrs by sulforhodamine B assay; details: M14, 48 h; summary of the method: as §1
OVCAR-5 = assay: Growth inhibition of human OVCAR5 cells after 48 hrs by sulforhodamine B assay; details: OVCAR-5, 48 h; summary of the method: as §1
OVCAR-8 = assay: Growth inhibition of human OVCAR8 cells after 48 hrs by sulforhodamine B assay; details: OVCAR-8, 48 h; summary of the method: as §1
SK-OV-3 = assay: Growth inhibition of human SKOV3 cells after 48 hrs by sulforhodamine B assay; details: SK-OV-3, 48 h; summary of the method: as §1
786-0 = assay: Growth inhibition of human 786-0 cells after 48 hrs by sulforhodamine B assay; details: 786-0, 48 h; summary of the method: as §1
CAKI-1 = assay: Growth inhibition of human Caki1 cells after 48 hrs by sulforhodamine B assay; details: CAKI-1, 48 h; summary of the method: as §1
RXF 393 = assay: Growth inhibition of human RXF393 cells after 48 hrs by sulforhodamine B assay; details: RXF 393, 48 h; summary of the method: as §1
TK-10 = assay: Growth inhibition of human TK10 cells after 48 hrs by sulforhodamine B assay; details: TK-10, 48 h; summary of the method: as §2
PC-3 = assay: Growth inhibition of human PC3 cells after 48 hrs by sulforhodamine B assay; details: PC-3, 48 h; summary of the method: as §1
DU-145 = assay: Growth inhibition of human DU145 cells after 48 hrs by sulforhodamine B assay; details: DU-145, 48 h; summary of the method: as §1
NCI/ADR-RES = assay: Growth inhibition of human NCI/ADR-RES cells after 48 hrs by sulforhodamine B assay; summary of the method: as §1
MDA-MB-231 = assay: Growth inhibition of human MDA-MB-231 cells after 48 hrs by sulforhodamine B assay; details: MDA-MB-231, 48 h; summary of the method: as §1
[2] = Growth inhibition of human Hs 578T cells after 48 hrs by sulforhodamine B assay; summary of the method: as §1
MDA-MB-435 = assay: Growth inhibition of human MDA-MB-435 cells after 48 hrs by sulforhodamine B assay; details: MDA-MB-435, 48 h; summary of the method: as §1
[3] = read-out: pLC50 (the source's name) (converted)

COc1ccc(Oc2nc3cc(N)cc(N)c3nc2-c2ccccc2)cc1
growth at 100 µM (MCF7): -89% | growth at 100 µM (SF-268): -56% | GI50 [1]: 10.5 µM | LC50 [1]: > 100 µM | TGI ([1]; read-out: pTGI (converted)): 70.8 µM | GI50 (SR): 18.6 µM | LC50 (concentration giving 50% net cell death) (SR): > 100 µM | TGI (SR; read-out: pTGI (converted)): > 100 µM | GI50 (A549): 37.2 µM | LC50 (A549): > 100 µM | TGI (A549; read-out: pTGI (converted)): > 100 µM | GI50 (NCI-H23): 25.1 µM | LC50 (50% net cell kill concentration) (NCI-H23): > 100 µM | TGI (NCI-H23; read-out: pTGI (converted)): > 100 µM | GI50 (NCI-H460): 30.9 µM | LC50 (50% net cell kill) (NCI-H460): > 100 µM | TGI (NCI-H460; read-out: pTGI (converted)): > 100 µM | GI50 (COLO 205): > 100 µM | LC50 (50% net cell kill) (COLO 205): > 100 µM | TGI (COLO 205; read-out: pTGI (converted)): > 100 µM | GI50 (HCT-116): 28.8 µM | LC50 (concentration causing 50% net cell death) (HCT-116): > 100 µM | TGI (HCT-116; read-out: pTGI (converted)): 75.9 µM | GI50 (KM12): 37.2 µM | LC50 (50% net cell kill) (KM12): > 100 µM | TGI (KM12; read-out: pTGI (converted)): > 100 µM | GI50 (SW-620): 89.1 µM | CC50 (SW-620; [3]): > 100 µM | TGI (SW-620; read-out: pTGI (converted)): > 100 µM | GI50 (SF-295): 23.4 µM | LC50 (50% net cell kill) (SF-295): > 100 µM | TGI (SF-295; read-out: pTGI (converted)): 52.5 µM | GI50 (SNB-19): 64.6 µM | LC50 (SNB-19): > 100 µM | TGI (SNB-19; read-out: pTGI (converted)): > 100 µM | GI50 (U-251): 26.3 µM | LC50 (50% net cell kill) (U-251): > 100 µM | TGI (U-251; read-out: pTGI (converted)): > 100 µM | GI50 (LOX IMVI): 34.7 µM | LC50 (LOX IMVI): > 100 µM | TGI (LOX IMVI; read-out: pTGI (converted)): > 100 µM | GI50 (M14): > 100 µM | CC50 (M14; [3]): > 100 µM | TGI (M14; read-out: pTGI (converted)): > 100 µM | GI50 (OVCAR-5): 95.5 µM | CC50 (OVCAR-5; [3]): > 100 µM | TGI (OVCAR-5; read-out: pTGI (converted)): > 100 µM | GI50 (OVCAR-8): 32.4 µM | CC50 (OVCAR-8; [3]): > 100 µM | TGI (OVCAR-8; read-out: pTGI (converted)): > 100 µM | GI50 (SK-OV-3): 25.7 µM | CC50 (SK-OV-3; [3]): > 100 µM | TGI (SK-OV-3; read-out: pTGI (converted)): 55 µM | GI50 (786-0): 24.5 µM | CC50 (786-0; [3]): > 100 µM | TGI (786-0; read-out: pTGI (converted)): > 100 µM | GI50 (CAKI-1): 79.4 µM | CC50 (CAKI-1; [3]): > 100 µM | TGI (CAKI-1; read-out: pTGI (converted)): > 100 µM | GI50 (RXF 393): 20 µM | CC50 (RXF 393; [3]): > 100 µM | TGI (RXF 393; read-out: pTGI (converted)): 74.1 µM | GI50 (TK-10): 53.7 µM | CC50 (TK-10; [3]): > 100 µM | TGI (TK-10; read-out: pTGI (converted)): > 100 µM | GI50 (PC-3): 15.1 µM | CC50 (PC-3; [3]): > 100 µM | TGI (PC-3; read-out: pTGI (converted)): > 100 µM | GI50 (DU-145): 69.2 µM | CC50 (DU-145; [3]): > 100 µM | TGI (DU-145; read-out: pTGI (converted)): > 100 µM | GI50 (NCI/ADR-RES): 60.3 µM | CC50 (NCI/ADR-RES; [3]): > 100 µM | TGI (NCI/ADR-RES; read-out: pTGI (converted)): > 100 µM | GI50 (MDA-MB-231): 20.4 µM | CC50 (MDA-MB-231; [3]): > 100 µM | TGI (MDA-MB-231; read-out: pTGI (converted)): 64.6 µM | GI50 [2]: 24.5 µM | CC50 [2, 3]: > 100 µM | TGI ([2]; read-out: pTGI (converted)): > 100 µM | GI50 (MDA-MB-435): 40.7 µM | CC50 (MDA-MB-435; [3]): > 100 µM | TGI (MDA-MB-435; read-out: pTGI (converted)): > 100 µM
